Inhibition and IC50 data for 24 compounds are collected here from PubChem BioAssay AID624398 (The Scripps Research Institute Molecular Screening Center, 2012).

One may read the inhibition as the drop in the measured response relative to a control, in per cent. In general, IC50 refers to the concentration that gives 50% inhibition.

The nature of assay [1]: inhibitors of ER-driven luciferase reporter, late-stage follow-up, counter-screen for AHR activator project, BG1Luc4E2 ovarian carcinoma cells, luminescence, set 2 (AID 624398). Conditions: BG1Luc4E2 ERE-luciferase, estradiol-induced, luminescence, 24 h; at 10 µM; hits give high values. In a few lines: (§1)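 Material: 2xERE luciferase reporter / Reagent: estradiol stimulus at 1 nM / Timing: compound and estradiol exposure 24 h at 37 °C / Signal: luciferase luminescence measured after cell lysis / Replication: triplicate wells for the 10 µM dose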

The subject of assay [2] is BG1Luc4E2 ERE-luciferase, estradiol-induced, luminescence, 24 h. The assay is described as above. Summed up:
as §1

Activity calls are given as the source filed them.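 How the source made its calls: active means estrogen-induced reporter signal reduced by at least 20%; inactive means reduction of reporter signal under 20%.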

On to `Cc1cc(Br)cc(C)c1Nc1ccnc(Nc2ccc(C#N)cc2)n1`, for which the inhibition in assay [1] is 92.9%.
On the same count and under the same terms, as for `O=C(CSc1nc2ccccc2s1)Nc1ccccn1`, the figure is 79%; as for `Cc1cc(Nc2ccc(F)cc2)nc(N)n1`, 15.8% (inactive).
On the same count and under the same terms, as for `O=C(CSc1nc2ccccc2s1)Nc1ccc(Cl)cn1`, the figure is 38.8%; as for `CCOc1ccccc1NC(=O)c1ccc(C(=O)Nc2ccccc2OCC)nc1`, -45.6% (inactive); as for `CN(Cc1cc(-c2cccs2)n[nH]1)Cc1coc2ccccc2c1=O`, -31.1% (inactive).
On the same count and under the same terms, the same measure for `COc1ccc(O)c(-c2cc(-c3cccs3)[nH]n2)c1`: 43.1%.
In the case of `COc1ccc(Cl)cc1NC(=O)c1ccc(C(=O)Nc2cc(Cl)ccc2OC)nc1`, the inhibition in assay [1] was 79.6%.
For `Cc1ccc(-c2cc(-c3ccc(Cl)cc3)n[nH]2)c(O)c1`, the IC50 in assay [2] was 30 µM.
As to `Cc1ccnc(NC(=O)CSc2nc3ccccc3s2)c1`, the inhibition in assay [1] is 16.1% (inactive).
Same read-out and setting: as for `Nc1nc(Cl)cc(Nc2ccc(Oc3ccccc3)cc2)n1`, the figure is -6.3% (inactive); as for `COc1ccc(Nc2cc(Cl)nc(N)n2)cc1OC`, -18.4% (inactive).
For the compound `Cc1csc(SCC(=O)Nc2ccccn2)n1`, the inhibition in assay [1] is 12.2% (inactive).
Still for that read-out and setting: as for `Nc1nc(Cl)cc(Nc2ccccc2F)n1`, the figure is 8% (inactive); as for `COc1ccc(Nc2cc(Cl)nc(N)n2)cc1`, -52.4% (inactive).
Same read-out and setting: as for `Cc1cccc(C)c1NC(=O)c1ccc(C(=O)Nc2c(C)cccc2C)nc1`, the figure is -12.6% (inactive).
Still for that read-out and setting: the same measure for `CCOC(=O)c1c(C)nn(-c2cc(Cl)ccc2Cl)c1C`: 29%.
As to `O=C(CSc1nc(-c2ccc(F)cc2)cs1)Nc1ccccn1`, in assay [1], the inhibition is -26.7% (inactive).
`Cc1ccc(-c2cc(-c3ccc(F)cc3)n[nH]2)c(O)c1`: the IC50 in assay [2] is 20 µM.
`COc1ccc(-c2cc(-c3ccc(C)cc3O)[nH]n2)cc1`: the inhibition in assay [1] is 40.9%.
With `Cc1ccc(O)c(-c2cc(-c3ccccc3Cl)[nH]n2)c1`, the inhibition in assay [1] is 66.3%.
For the compound `COc1ccc(NC(=O)c2ccc(C(=O)Nc3ccc(OC)cc3OC)nc2)c(OC)c1`, in assay [1], the inhibition was 19.4% (inactive).
The same measure, in the same setting: the same measure for `Cc1ccc(NC(=O)c2ccc(C(=O)Nc3ccc(C)cc3C)nc2)c(C)c1`: 33.6%.
Same read-out and setting: as for `Cc1cccc(NC(=O)c2cc(-c3ccc(C)cc3O)n[nH]2)c1`, the figure is -95.6% (inactive).
